M4 ag – human M4 muscarinic receptor agonists, primary screen, CHO-K1 cells, Fluo-8 calcium fluorescence; 0.14% of 360,000 active; activation, % at 3 µM; CHO-K1 hM4/Gqi5; vehicle 0%, full acetylcholine response 100%;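 active = activation above the run mean over all test wells plus 3 SD, cut at about 32% in these data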;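 also: peak over basal fluorescence ratio per well then scaled between controls; 0% = DMSO wells and 100% = acetylcholine at EC100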
Target sequence (P08173 whole entry, looked up): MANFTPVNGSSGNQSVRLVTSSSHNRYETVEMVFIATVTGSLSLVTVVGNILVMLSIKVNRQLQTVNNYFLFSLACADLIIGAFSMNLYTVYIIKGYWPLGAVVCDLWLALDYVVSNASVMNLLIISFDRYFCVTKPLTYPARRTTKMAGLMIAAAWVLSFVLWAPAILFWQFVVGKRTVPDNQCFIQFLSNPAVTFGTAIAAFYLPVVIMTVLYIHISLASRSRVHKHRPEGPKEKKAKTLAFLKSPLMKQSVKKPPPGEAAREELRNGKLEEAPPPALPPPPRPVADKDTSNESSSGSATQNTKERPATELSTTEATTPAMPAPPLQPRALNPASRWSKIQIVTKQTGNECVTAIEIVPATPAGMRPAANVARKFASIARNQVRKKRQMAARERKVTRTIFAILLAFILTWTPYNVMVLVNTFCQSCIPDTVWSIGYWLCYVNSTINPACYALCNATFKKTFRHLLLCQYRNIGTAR
CHRM4 antagonist – human M4 muscarinic receptor antagonists, primary screen, CHO cells, Fluo-8 calcium fluorescence; Muscarinic acetylcholine receptor M4 (Homo sapiens), P08173; CHO-hM4 cells, ACh EC80; inhibition, % at 3 µM; 0.73% of 360,000 active; AID 624125, 2012;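 active = inhibition above its plate's cutoff, the mean inhibition of sample wells plus 3 SD, cut at about 27% in these data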;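 also: 0% = acetylcholine EC80 with DMSO and 100% = DMSO without agonist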
M4 PAM – human M4 muscarinic receptor positive allosteric modulators, primary screen, CHO-K1 cells, Fluo-8 calcium fluorescence; Muscarinic acetylcholine receptor M4 (Homo sapiens), P08173; CHO-K1 hM4/Gqi5, ACh EC20; 0% = ACh EC20, 100% = maximal ACh; activation, % at 3 µM; 0.4% of 360,000 active; AID 624126, 2012;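 active = activation above its plate's cutoff, the mean activation of sample wells plus 3 SD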
CHRM5 agonist – human M5 muscarinic receptor agonists, primary screen, CHO-K1 cells, Fluo-8 calcium fluorescence; Muscarinic acetylcholine receptor M5 (Homo sapiens), P08912; CHO-K1 hM5 cells; 0% DMSO wells, 100% maximal acetylcholine response; activation, % at 3 µM; 0.19% of 360,000 active;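 active = activation above the run's mean over test compounds plus 3 SD, cut at about 23% in these data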;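 also: signal is peak over basal fluorescence ratio across the kinetic read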
CHRM5 PAM – human M5 muscarinic receptor positive allosteric modulators, primary screen, CHO-K1 cells, Fluo-8 calcium fluorescence | Muscarinic acetylcholine receptor M5 (Homo sapiens), P08912 | CHO-K1 hM5, ACh EC20 PAM; 0% = ACh EC20, 100% = ACh EC100 | activation, % at 3 µM | 0.3% of 360,000 active | AID 624038, 2012;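 active = activation above the run cutoff, the mean activation of all test compounds plus 3 SD, cut at about 18% in these data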
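Replicates: One well per compound, no replicates | System: Human M5 receptor in CHO-K1 cells | Benchmarks: Low control EC20 acetylcholine (0%), high control EC100 acetylcholine (100%) | Probe or stimulus: Acetylcholine, EC20 level | Times: Fluo-8 loading 80 min at 37 °C plus 30 min room temperature | Signal: Intracellular calcium via Fluo-8 fluorescence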
M5 antag – human M5 muscarinic receptor antagonists, primary screen, CHO cells, Fluo-8 calcium fluorescence; inhibition, % at 3 µM; 0.59% of 360,000 active; AID 624040, 2012; Muscarinic acetylcholine receptor M5 (Homo sapiens), P08912; CHO-hM5 cells, ACh EC80;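 active = inhibition above a per-plate cutoff, the mean of that plate's test compounds plus 3 SD, cut at about 27% in these data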;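 also: 0% = acetylcholine EC80 with DMSO and 100% = DMSO without agonist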
Active calls of the source: *. Hits are enriched below; roughly 1.9% of the tested compounds scored in any of these assays.

SMILES	M4 ag	CHRM4 antagonist	M4 PAM	CHRM5 agonist	CHRM5 PAM	M5 antag
COCC(C)NC(=O)c1ccc(CN2CCc3ccccc3C2)cc1 (centres undefined)	0.7	28.2*	-16.1	-9.4	-4.6	10.9
COc1cc2sc(C)nc2c2sccc12	-0.3	-9.8	18.2*	-5.8	-1.0	-22.9
O=C(CCn1cnc(-c2ccccc2)c1-c1ccccc1)N/N=C/c1ccc(O)cc1	-0.3	-5.3	-1.0	-2.2	-3.7	4.7
O=C(COC(=O)c1ccccc1[N+](=O)[O-])Nc1nnc(-c2ccccc2)o1	0.2	-4.9	-6.1	-3.2	-3.4	2.3
Fc1ccccc1-c1nc(NCC2CC2)nc2ccsc12	-2.0	10.1	-3.9	-2.7	-5.5	2.9
CN(C)C(C)(C)C#CCC(c1ccccc1)c1ccccc1	2.7	37.8*	-16.6	-7.8	-19.9	46.4*
Cc1ccccc1OCc1nnc(SCc2nc3ccccc3c(=O)[nH]2)n1C	-0.8	49.3*	-14.7	0.1	-3.2	3.4
O=C(Nc1ccc([N+](=O)[O-])cc1)Nc1ccc(OC(F)F)c(Cl)c1	11.1	16.8	-12.6	8.1	-19.4	32.7*
Cc1cc(C(=O)CSc2nc3ccccc3[nH]2)c(C)n1CC1CCCO1 (centres undefined)	34.5*	66.3*	-17.4	10.2	-23.3	60.3*
CCC1CN2CCc3cc(OC)c(OC)cc3C2CC1CC1c2cc(OC)c(OC)cc2CCN1C(=O)C(Cc1c[nH]c2ccccc12)NC(=O)OC(C)(C)C (centres undefined)	10.1	-2.7	-6.9	-0.8	-25.1	26.9*
COc1ccc(S(=O)(=O)N2CCC(C(=O)NC3CCCC3)CC2)cc1C	1.8	-4.8	-2.9	-4.3	-1.6	16.5
O=S(=O)(c1ccc(Cl)c(Cl)c1)c1snnc1-c1ccccc1	-1.9	40.4*	-18.8	-8.2	-17.1	10.7
Nc1ccc2c3c(cccc13)-c1ccccc1-2	31.3	30.6*	-5.9	204.7*	-31.2	63.1*
Cc1csc(NC(=O)C(CC(C)C)NS(=O)(=O)c2ccc3c(c2)oc(=O)n3C)n1 (centres undefined)	-0.1	34.4*	-11.5	5.3	-7.0	1.6
COc1ccc(NC(=O)C2CCN(C(=O)c3cccs3)CC2)cc1OC	0.4	-5.5	3.1	-6.2	0.5	3.5
CCN(CC)c1ccc(/C=C2\SC(=O)N(C(C)C)C2=O)o1	4.0	40.6*	-2.8	0.4	-1.7	16.8
O=C(Nc1ccc(Cl)cc1)c1ccc(CN2CCc3ccccc3C2)cc1	2.7	11.8	-8.2	-8.2	-2.0	3.5
COCCOc1nc2ccccc2nc1C	0.7	5.8	9.5	-2.6	29.8*	5.5
CCCc1cc(=O)n2[nH]c(NCc3c(Cl)cccc3Cl)nc2n1	-0.4	14.2	-0.8	-7.7	2.7	-2.0
COc1ccc(NC(=O)CN(C)C(=O)CCC2CCCC2)cc1	0.8	-3.4	1.2	-1.4	-7.7	29.6*
Cc1ccc(-c2nnc(N3CCCCC3)c3ccccc23)cc1S(=O)(=O)N(C)C	2.4	-4.4	3.3	0.3	-4.1	-0.4
CCC/C=N/Nc1nnc(Cc2ccc(OC)c(OC)c2)c(=O)[nH]1	0.3	1.7	-2.0	-3.4	-0.7	3.4
O=C(Cn1c(=O)sc2ccccc21)Nc1ccc(O)cc1	2.2	-14.5	24.1*	-1.1	6.5	-12.2
CC1CCCC(NC(=O)COC(=O)c2ccc([N+](=O)[O-])o2)C1C (centres undefined)	0.5	7.5	-2.7	-2.9	-11.3	20.2
O=C(CN1C(=O)c2ccccc2S1(=O)=O)Nc1cccc(S(=O)(=O)N2CCCCC2)c1	3.5	4.3	0.6	1.7	-14.0	8.6
SMILES	M4 ag	CHRM4 antagonist	M4 PAM	CHRM5 agonist	CHRM5 PAM	M5 antag
CN1CCN(S(=O)(=O)c2ccc(NC(=O)Nc3cccc(Cl)c3)cc2)CC1	12.9	28.6*	-8.2	2.6	-3.2	12.5
N#CNC(=Nc1ccccc1)SCc1ccc(C(=O)O)cc1	1.0	1.3	4.0	-0.1	1.0	-9.5
O=C(Nc1ccc2c(c1)OCCO2)Nc1ccc2c(c1)OCO2	3.9	-4.2	-3.2	-0.6	-8.5	2.5
O=C(CN(Cc1ccco1)Cc1cccs1)N1CCN(S(=O)(=O)c2cccc(F)c2)CC1	13.7	5.1	-1.8	0.9	-14.8	6.0
OC(CCCN1CCCCC1)(c1ccccc1)c1ccccc1	0.6	47.2*	-17.7	-1.3	-17.9	24.2
O=C(Nc1cccnc1)c1ccc(-c2ccccc2)cc1	5.3	4.3	-9.6	-1.3	-9.0	3.9
CSC1=NSC2=NC(=O)/C(=C/c3coc4ccccc4c3=O)C(=N)N12	33.1*	17.8	-12.5	45.2*	-19.2	40.9*
C[N+]1(CC(=O)OC2CCCCCCCCCCC2)CCCC1	0.1	35.4*	-23.4	-12.1	-17.5	25.4
c1ccc(-c2ccc(OCCCNC3CCCC3)cc2)cc1	29.5	39.2*	-21.6	4.2	-16.5	32.8*
Cc1cc(NC(=O)CN(C)CC(=O)Nc2ccc(Cl)c(C(F)(F)F)c2)no1	6.4	-6.9	23.5*	4.2	-5.6	8.0
COc1ccc(C(CNC(=O)c2cccc(NS(=O)(=O)c3ccc(C)c(F)c3)c2)N(C)C)cc1 (centres undefined)	2.7	-4.4	-9.5	-7.3	-7.0	11.4
O[Si](CCCN1CCCCC1)(c1ccc(F)cc1)C1CCCCC1 (centres undefined)	4.7	90.1*	-18.9	0.6	-18.4	74.4*
O=C(NC1CCCCC1)N1CCC(c2nc(-c3ccc(S(=O)(=O)N4CCCC4)cc3)no2)CC1	2.3	1.5	21.3	3.8	-0.7	-8.0
C=Cc1ccc(Cn2c(C)c(C(=O)NCc3ccccc3C(F)(F)F)sc2=O)cc1	4.7	-3.3	-2.2	-0.5	-7.0	-5.8
Cc1ccc(C(=O)N2CCc3cc4c(cc3C2C)OCCCO4)cc1 (centres undefined)	6.0	0.1	-16.0	-5.6	1.2	1.1
O=C(/C=C/c1cccc(Cl)c1)c1ccc([N+](=O)[O-])o1	4.7	28.6*	-5.3	11.1	0.3	22.2
